From ChEMBL document CHEMBL2380254, “Optimization of tocotrienols as antiproliferative and antimigratory leads” (Eur J Med Chem, 2013)

Experiments:
Assay type in all cases: functional
[1] = test system: BT-549; assay: Growth inhibition of human BT549 cells assessed as cell growth at 10 uM after 48 hrs by sulforhodamine B assay; conditions: BT-549, 48 h, read-out: Activity
In short: (§1)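 NCI-60 single-dose screen at 10 µM: cells in RPMI 1640 with 5% FBS, preincubated 24 h, then exposed 48 h at 37 °C. TCA fixation (16% final for suspension cells), SRB staining, absorbance 515 nm. Percent growth relative to time-zero and untreated control plates; negative values indicate cell kill.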

[2] = test system: A498; assay: Growth inhibition of human A498 cells after 48 hrs by sulforhodamine B assay; conditions: A498, 48 h
In short: (§2)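 NCI-60 screen: cells in RPMI 1640 with 5% FBS and 2 mM glutamine, 5000–40,000 cells/well, preincubated 24 h. Five concentrations (10-fold dilutions; 100 to 0.001 µM) applied for 48 h at 37 °C. TCA fixation, SRB stain, absorbance at 515 nm. Time-zero plates included; GI50 where 100×(T−T0)/(C−T0)=50.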

[3] = test system: Malme-3M; assay: Growth inhibition of human MALME-3M cells assessed as cell growth at 10 uM after 48 hrs by sulforhodamine B assay; conditions: read-out: Activity
In short: (§3)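 Single-dose NCI-60 screen: adherent cells in RPMI 1640 with 5% FBS were exposed to 10 µM for 48 h at 37 °C after a 24 h preincubation. They were fixed in situ with cold TCA (10% final), stained with 0.4% SRB in 1% acetic acid, solubilized in 10 mM Tris base, and read at 515 nm. Percent growth was taken relative to time-zero and control plates.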

[4] = test system: MDA-MB-435; assay: Growth inhibition of human MDA-MB-435 cells assessed as cell growth at 10 uM after 48 hrs by sulforhodamine B assay; conditions: MDA-MB-435, 48 h, read-out: Activity; in short: as §3
[5] = test system: SN12C; assay: Growth inhibition of human SN12C cells after 48 hrs by sulforhodamine B assay
In short: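 NCI-60 five-dose screen. Cells were grown in RPMI 1640 with 5% FBS and 2 mM L-glutamine, plated at 5000–40,000 cells/well and incubated 24 h before dosing, with T0 plates TCA-fixed. DMSO stocks were diluted to doses of […] and exposed 48 h at 37 °C, 5% CO2. Cells were fixed with cold TCA (final 10%, 60 min, 4 °C), stained with 0.4% SRB in 1% acetic acid for 10 min, solubilized in 10 mM trizma base and read at 515 nm. GI50 is where 100×(T−T0)/(C−T0)=50.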

[6] = test system: A549; assay: Growth inhibition of human A549/ATCC cells after 48 hrs by sulforhodamine B assay; conditions: A549, 48 h; in short: as §2
[7] = test system: MOLT-4; assay: Growth inhibition of human MOLT4 cells assessed as cell growth at 10 uM after 48 hrs by sulforhodamine B assay; conditions: MOLT-4, 48 h, read-out: Activity
In short: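 Single 10 µM dose applied to suspension cells in RPMI 1640 with 5% FBS and 2 mM L-glutamine for 48 h at 37 °C. Settled cells were fixed with 80% TCA (16% final), stained with SRB, and read at 515 nm. Percent growth was calculated against time-zero and untreated control optical densities.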

[8] = test system: MDA-MB-468; assay: Growth inhibition of human MDA-MB-468 cells after 48 hrs by sulforhodamine B assay; conditions: MDA-MB-468, 48 h
In short: (§4)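 NCI-60 panel cells grown in RPMI 1640 with 5% FBS and 2 mM L-glutamine, seeded at 5000–40,000 cells/well and preincubated 24 h. Five 10-fold dilutions (0.001–100 µM) from DMSO stocks were added for 48 h at 37 °C. Adherent cells were fixed with cold TCA (10% final) for 60 min at 4 °C, stained with 0.4% SRB, and read at 515 nm. GI50 was set where 100×(T−T0)/(C−T0)=50.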

[9] = test system: COLO 205; assay: Growth inhibition of human COLO205 cells after 48 hrs by sulforhodamine B assay; conditions: COLO 205, 48 h; in short: as §2
[10] = test system: SF-268; assay: Growth inhibition of human SF268 cells assessed as cell growth at 10 uM after 48 hrs by sulforhodamine B assay; conditions: SF-268, 48 h, read-out: Activity; in short: as §3
[11] = test system: 786-0; assay: Growth inhibition of human 786-0 cells after 48 hrs by sulforhodamine B assay; conditions: 786-0, 48 h; in short: as §2
[12] = test system: OVCAR-5; assay: Growth inhibition of human OVCAR5 cells assessed as cell growth at 10 uM after 48 hrs by sulforhodamine B assay; conditions: OVCAR-5, 48 h, read-out: Activity; in short: as §3
[13] = test system: RXF 393; assay: Growth inhibition of human RXF393 cells after 48 hrs by sulforhodamine B assay; conditions: RXF 393, 48 h; in short: as §4
[14] = test system: PC-3; assay: Growth inhibition of human PC3 cells assessed as cell growth at 10 uM after 48 hrs by sulforhodamine B assay; conditions: PC-3, 48 h, read-out: Activity; in short: as §3
[15] = Growth inhibition of human Hs 578T cells assessed as cell growth at 10 uM after 48 hrs by sulforhodamine B assay; conditions: read-out: Activity; in short: as §1
[16] = test system: SK-MEL-5; assay: Growth inhibition of human SK-MEL-5 cells after 48 hrs by sulforhodamine B assay; conditions: SK-MEL-5, 48 h; in short: as §4
[17] = test system: MDA-MB-435; assay: Growth inhibition of human MDA-MB-435 cells after 48 hrs by sulforhodamine B assay; conditions: MDA-MB-435, 48 h; in short: as §4
[18] = test system: DU-145; assay: Growth inhibition of human DU145 cells assessed as cell growth at 10 uM after 48 hrs by sulforhodamine B assay; conditions: DU-145, 48 h, read-out: Activity; in short: as §1
[19] = test system: SF-268; assay: Growth inhibition of human SF268 cells after 48 hrs by sulforhodamine B assay; conditions: SF-268, 48 h; in short: as §4
[20] = test system: IGROV-1; assay: Growth inhibition of human IGROV1 cells after 48 hrs by sulforhodamine B assay; conditions: IGROV-1, 48 h; in short: as §2
[21] = test system: MDA-MB-468; assay: Growth inhibition of human MDA-MB-468 cells assessed as cell growth at 10 uM after 48 hrs by sulforhodamine B assay; conditions: MDA-MB-468, 48 h, read-out: Activity; in short: as §3
[22] = test system: SW-620; assay: Growth inhibition of human SW620 cells assessed as cell growth at 10 uM after 48 hrs by sulforhodamine B assay; conditions: SW-620, 48 h, read-out: Activity
In short: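 Single-dose NCI-60 test at 10 µM. Cells were grown in RPMI 1640 with 5% FBS and 2 mM L-glutamine, preincubated 24 h, with T0 plates TCA-fixed. Exposure was 48 h at 37 °C, 5% CO2. Cells were fixed with cold TCA (final 10%, 4 °C, 60 min), stained with SRB and read at 515 nm. Percent growth was taken relative to T0 and untreated control; negative values denote cell kill.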

[23] = Growth inhibition of human Hs 578T cells after 48 hrs by sulforhodamine B assay; in short: as §2
[24] = test system: HOP-62; assay: Growth inhibition of human HOP62 cells after 48 hrs by sulforhodamine B assay; conditions: HOP-62, 48 h; in short: as §2
[25] = test system: OVCAR-5; assay: Growth inhibition of human OVCAR5 cells after 48 hrs by sulforhodamine B assay; conditions: OVCAR-5, 48 h; in short: as §4
[26] = test system: MCF7; assay: Growth inhibition of human MCF7 cells after 48 hrs by sulforhodamine B assay; conditions: MCF7, 48 h; in short: as §4

## CC(C)=CCC/C(C)=C/CC/C(C)=C/CC[C@]1(C)CCc2c3c(cc(C)c2O1)OCN(CCc1ccc(O)cc1)C3
[1]
  growth at 10 µM: 105%
[2]
  GI50: 6.21 µM
[3]
  growth at 10 µM: 95.8%
[4]
  growth at 10 µM: -53.1%
[5]
  GI50: 4.9 µM
[6]
  GI50: 6.09 µM
[7]
  growth at 10 µM: -3.07%
[8]
  GI50: 1.55 µM
[9]
  GI50: 0.958 µM
[10]
  growth at 10 µM: 18.2%
[11]
  GI50: 6.61 µM
[12]
  growth at 10 µM: 91.2%
[13]
  GI50: 3.34 µM
[14]
  growth at 10 µM: 61.1%
[15]
  growth at 10 µM: -6.12%
[16]
  GI50: 5.42 µM
[17]
  GI50: 4.54 µM
[18]
  growth at 10 µM: 42.1%
[19]
  GI50: 6.17 µM
[20]
  GI50: 4.34 µM
[21]
  growth at 10 µM: -44.6%
[22]
  growth at 10 µM: -95.2%
[23]
  GI50: 6.29 µM
[24]
  GI50: 5.66 µM
[25]
  GI50: 6.11 µM
[26]
  GI50: 1.28 µM

## CC(C)=CCC/C(C)=C/CC/C(C)=C/CC[C@]1(C)CCc2c3c(c(C)c(C)c2O1)OCN(CCCCO)C3
[1]
  growth at 10 µM: 104%
[2]
  GI50: > 10 µM
[3]
  growth at 10 µM: 93.3%
[4]
  growth at 10 µM: 53.9%
[5]
  GI50: 7.98 µM
[6]
  GI50: 3.3 µM
[7]
  growth at 10 µM: 35.8%
[8]
  GI50: 2.53 µM
[9]
  GI50: 2.09 µM
[10]
  growth at 10 µM: 75.2%
[11]
  GI50: > 10 µM
[12]
  growth at 10 µM: 83.1%
[13]
  GI50: 5.63 µM
[14]
  growth at 10 µM: 71.8%
[15]
  growth at 10 µM: 91.6%
[16]
  GI50: > 10 µM
[17]
  GI50: 4.68 µM
[18]
  growth at 10 µM: 88.8%
[19]
  GI50: > 10 µM
[20]
  GI50: 6.53 µM
[21]
  growth at 10 µM: 57%
[22]
  growth at 10 µM: -16.1%
[23]
  GI50: > 10 µM
[24]
  GI50: 5.95 µM
[25]
  GI50: > 10 µM
[26]
  GI50: 1.78 µM

## CC(C)=CCC/C(C)=C/CC/C(C)=C/CC[C@]1(C)CCc2c3c(cc(C)c2O1)OCN(CCCCO)C3
[1]
  growth at 10 µM: 88.2%
[2]
  GI50: 14.8 µM
[3]
  growth at 10 µM: 51.2%
[4]
  growth at 10 µM: -31.8%
[5]
  GI50: 16.3 µM
[6]
  GI50: 15.5 µM
[7]
  growth at 10 µM: -35.3%
[8]
  GI50: 15.1 µM
[9]
  GI50: 3.05 µM
[10]
  growth at 10 µM: -70.5%
[11]
  GI50: 15.5 µM
[12]
  growth at 10 µM: 6.91%
[13]
  GI50: 4.68 µM
[14]
  growth at 10 µM: 61.4%
[15]
  growth at 10 µM: 44.8%
[16]
  GI50: 14.5 µM
[17]
  GI50: 17 µM
[18]
  growth at 10 µM: 2.95%
[19]
  GI50: 17.7 µM
[20]
  GI50: 14.8 µM
[21]
  growth at 10 µM: -63.2%
[22]
  growth at 10 µM: -79.7%
[23]
  GI50: 18.5 µM
[24]
  GI50: 16.2 µM
[25]
  GI50: 17.3 µM

## CC(C)=CCC/C(C)=C/CC/C(C)=C/CC[C@]1(C)CCc2c3c(c(C)c(C)c2O1)OCN(CCCCCCCCO)C3
[1]
  growth at 10 µM: 109%
[2]
  GI50: 2.32 µM
[3]
  growth at 10 µM: 71.7%
[4]
  growth at 10 µM: -21.4%
[5]
  GI50: 2.55 µM
[6]
  GI50: 2.5 µM
[7]
  growth at 10 µM: 2.94%
[8]
  GI50: 2.57 µM
[9]
  GI50: 2.78 µM
[10]
  growth at 10 µM: 54.9%
[11]
  GI50: 2.72 µM
[12]
  growth at 10 µM: 72.8%
[13]
  GI50: 2.45 µM
[14]
  growth at 10 µM: 26.8%
[15]
  growth at 10 µM: 81.7%
[16]
  GI50: 2.9 µM
[17]
  GI50: 3.2 µM
[18]
  growth at 10 µM: 73.1%
[19]
  GI50: 2.78 µM
[20]
  GI50: 2.88 µM
[21]
  growth at 10 µM: -12.6%
[22]
  growth at 10 µM: 10.1%
[23]
  GI50: 2.61 µM
[24]
  GI50: 2.81 µM
[25]
  GI50: 2.83 µM
[26]
  GI50: 2.59 µM

## CC(C)=CCC/C(C)=C/CC/C(C)=C/CC[C@]1(C)CCc2c3c(cc(C)c2O1)OCN(CCCCCCCCO)C3
[2]
  GI50: 4.71 µM
[3]
  growth at 10 µM: -56.5%
[4]
  growth at 10 µM: -76.2%
[5]
  GI50: 1.54 µM
[6]
  GI50: 0.616 µM
[7]
  growth at 10 µM: -58.6%
[8]
  GI50: 0.591 µM
[9]
  GI50: 0.886 µM
[10]
  growth at 10 µM: -83.1%
[11]
  GI50: 2.71 µM
[12]
  growth at 10 µM: -70.8%
[13]
  GI50: 0.551 µM
[15]
  growth at 10 µM: 12%
[16]
  GI50: 2.76 µM
[17]
  GI50: 1.16 µM
[18]
  growth at 10 µM: -57.7%
[19]
  GI50: 4.14 µM
[20]
  GI50: 1.34 µM
[21]
  growth at 10 µM: -90.7%
[22]
  growth at 10 µM: -46%
[23]
  GI50: 0.938 µM
[24]
  GI50: 2.7 µM
[25]
  GI50: 2.73 µM
[26]
  GI50: 0.515 µM
